This is an account of results in paper PMC4174307 (Nature, 2014).

Broadly, the Ki is the dissociation constant of the complex between target and ligand, obtained from inhibition or displacement. For orientation: Kd means the free concentration of one partner at which half of the binding sites on the other are occupied at equilibrium, for simple one-to-one binding.

SMILES strings stand for the structures.

The target in assay [1] is T1, P2Y12R (WT) (Homo sapiens, UniProt Q9H244). In words: [3H]2MeSADP displacement, membranes. Format: binding.
The target of assay [2] is T2, P2Y12R (WT) (Homo sapiens, UniProt Q9H244, D294N). In words: [3H]2MeSADP displacement, membranes. Format: binding.
For assay [3], the target named is T2, P2Y12R (WT). The assay can be described thus: saturation radioligand binding, membranes. In outline: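 Receptor construct carrying the D294N mutation, with BRIL fused into ICL3, expressed in Sf9 cells. Membranes were prepared by homogenization, a 1,000g spin, then a 20,000g 60 min pellet. Saturation binding used [3H]2MeSADP (3.5 Ci mmol−1, 0.4–46 nM), 5 μg membrane protein, in Tris-HCl with 10 mM MgCl2. Nonspecific binding was defined with 10 μM P2Y12R antagonist. Filtration was followed by scintillation counting. Kd from independent experiments in duplicate.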

The target in assay [4] is P2Y12R (WT) (Homo sapiens, UniProt Q9H244, N159A). In words: saturation radioligand binding, membranes. In outline: (§1)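 Human P2Y12R (wild type or single alanine mutants) in pcDNA3.0, transiently transfected into COS7 cells and harvested 48 h later. Membranes: 1,000g spin, then 20,000g pellet for 60 min, stored at −80 °C. [3H]2MeSADP (3.5 Ci mmol−1, 0.4–46 nM) was incubated with 5 μg membrane protein in Tris-HCl with 10 mM MgCl2. Nonspecific binding was defined with 10 μM P2Y12R antagonist. Bound ligand was separated by filtration, washed with cold buffer and counted by scintillation. Kd is mean ± s.e.m., 3–6 independent experiments in duplicate.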

For assay [5], the target named is T1, P2Y12R (WT). In words: saturation radioligand binding, membranes. In outline: as §1
For assay [6], the target named is P2Y12R (WT) (Homo sapiens, UniProt Q9H244, S156A). In words: saturation radioligand binding, membranes. The procedure, abridged: as §1
P2Y12R (WT) (Homo sapiens, UniProt Q9H244, S156A), sequence (Q9H244 whole entry S156A): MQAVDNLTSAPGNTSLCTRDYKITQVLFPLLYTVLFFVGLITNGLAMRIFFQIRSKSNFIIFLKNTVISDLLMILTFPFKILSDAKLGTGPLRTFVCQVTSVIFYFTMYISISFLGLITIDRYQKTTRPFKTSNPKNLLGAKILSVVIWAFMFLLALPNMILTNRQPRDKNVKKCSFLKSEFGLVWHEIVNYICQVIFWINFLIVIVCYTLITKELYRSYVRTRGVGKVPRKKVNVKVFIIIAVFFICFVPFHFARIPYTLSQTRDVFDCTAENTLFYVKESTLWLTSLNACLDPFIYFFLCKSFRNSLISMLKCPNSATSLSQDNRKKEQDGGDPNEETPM

T2 sequence (Q9H244 whole entry D294N, the tested form may be a part): as the sequence (Q9H244 whole entry S156A) above, with A156S, D294N counted along it
T1 sequence (Q9H244 whole entry): as the sequence (Q9H244 whole entry S156A) above, with A156S counted along it
P2Y12R (WT) (Homo sapiens, UniProt Q9H244, N159A), sequence (Q9H244 whole entry N159A): as the sequence (Q9H244 whole entry S156A) above, with A156S, N159A counted along it

For `CSc1nc(N)c2ncn([C@@H]3O[C@H](COP(=O)(O)OP(=O)(O)OP(=O)(O)O)[C@@H](O)[C@H]3O)c2n1` [2MeSATP], the inhibition constant (Ki) at P2Y12R (WT) [1] is 119 ± 19.8 nM; at P2Y12R (WT) [2], 82.4 ± 28.5 nM.
The matching figures for `CCCSc1nc(N[C@@H]2C[C@H]2c2ccc(F)c(F)c2)c2nnn([C@@H]3C[C@H](OCCO)[C@@H](O)[C@H]3O)c2n1` [Ticagrelor]: 454 ± 110 nM and 424 ± 193 nM.
The matching figures for `Nc1ncnc2c1ncn2[C@@H]1O[C@H](COP(=O)(O)OP(=O)(O)O)[C@@H](O)[C@H]1O` [ADP]: 332 ± 35 nM and 169 ± 81 nM.
The matching figures for `Nc1c(S(=O)(=O)O)cc(Nc2ccc(Nc3ccccc3)c(S(=O)(=O)O)c2)c2c1C(=O)c1ccccc1C2=O` [PSB-0739]: 275 ± 58 nM and 72.8 ± 16.7 nM.
`CCOC(=O)c1cc(C#N)c(N2CCC(C(=O)NS(=O)(=O)Cc3ccccc3)CC2)nc1C` [AZD1283, Ethyl 6-(4-((benzylsulphonyl)carbamoyl)piperidin-1-yl)-5-cyano-2-methylnicotinate] displayed an inhibition constant (Ki) on P2Y12R (WT) [1] of 31.5 ± 11.9 nM.
Regarding `CSc1nc(N)c2ncn([C@@H]3O[C@H](COP(=O)(O)OP(=O)(O)O)[C@@H](O)[C@H]3O)c2n1` [2MeSADP, 2-methylthio-adenosine 5′-diphosphate], the equilibrium dissociation constant (Kd) at P2Y12R (WT) [3] stood at 33.6 ± 10.2 nM; on P2Y12R (WT) [4] it was 6.39 ± 0.94 nM; on P2Y12R (WT) [5], 4.25 ± 0.87 nM; on P2Y12R (WT) [6], 5.66 ± 0.72 nM. Also, the values for the inhibition constant (Ki) on P2Y12R (WT) [1] and on P2Y12R (WT) [2] were 120 ± 7.3 nM and 80.8 ± 16.8 nM, respectively.
